Measured values gathered from unrelated publications.
Each line is one published result; the experiments were not run side by side.
Target: Death-associated protein kinase 3 (DAPK3, Homo sapiens, UniProt O43293)

| SMILES | test | conditions | measurement | value |
| --- | --- | --- | --- | --- |
| COc1cc2ncnc(Nc3ccc(F)c(Cl)c3)c2cc1OCCCN1CCOCC1 | cell-free assay | 0.5 µM | remaining signal | 95.7% |
| Cn1c2c(c3ccc(Cl)c(Cl)c31)C(C#N)C1(CCNCC1)NC2=O (racemic) | thermal stability, DSF | 10 µM | ΔTm | > 8 °C |
| COc1cc(Cl)c(C(=O)N[C@@H](CN[C@H]2CC[C@@H](N)CC2)Cc2ccc(C#N)cc2)cc1-c1ccc(CN[C@H](C)c2ccc(C)cc2)o1 | enzyme activity, inhibitor | 1 µM | remaining activity | 89% |
| CN1CC(Oc2cnc(C#N)cc2-c2ccn3nc(NC(=O)C4CC4)cc3c2)C1 | enzyme activity, inhibitor | 1 µM | inhibition | 4% |
| Cc1ccc(Nc2nccc(N(C)c3ccc4c(C)n(C)nc4c3)n2)cc1S(N)(=O)=O | enzyme activity, inhibitor | 0.3 µM | inhibition | -7% |
| CC(C)(C)c1nc(-c2cccc(NS(=O)(=O)c3c(F)cccc3F)c2F)c(-c2ccnc(N)n2)s1 | enzyme activity, inhibitor, radiometric | 1 µM | remaining activity | 54% |
| C#Cc1cccc(Nc2ncnc3cc(OCCOC)c(OCCOC)cc23)c1 | cell-free assay | 0.5 µM | remaining signal | 95.4% |
| Cc1ccc(C(=O)Nc2ccc(CN3CCN(C)CC3)c(C(F)(F)F)c2)cc1C#Cc1cnc2cccnn12 | enzyme activity, inhibitor | 23.5 nM | remaining activity | 99% |
| CC(C)(O)[C@H]1CC[C@H](Nc2ccc3ncc(-c4cccc(C(F)(F)F)c4)n3n2)CC1 | enzyme activity, inhibitor | 1 µM | remaining activity | 120% |
| O=C(Nc1cccnn1)N1CCC(=Cc2cccc(Oc3ccc(C(F)(F)F)cn3)c2)CC1 | cell-free assay, competition with immobilised ligand | 1 µM | remaining binding | 79% |
| CNC(=O)c1cc(Oc2ccc(NC(=O)Nc3ccc(Cl)c(C(F)(F)F)c3)cc2)ccn1 | cell-free assay | 0.5 µM | remaining signal | 92.9% |
| CN([C@@H]1CCc2c(CC(=O)O)c3ccccc3n2C1)S(=O)(=O)c1ccc(F)cc1 | cell-free assay, competition with immobilised ligand | 1 µM | remaining binding | 87% |
| COc1cc(-c2cc(-c3ccc(N4CCNCC4)cc3)cnc2C)cc(OC)c1OC | enzyme activity, inhibitor | 0.1 µM | inhibition | 1% |
| C[C@H](c1ccc(F)cc1)N(Cc1cccc(C(=O)O)c1)C(=O)c1cnc2ccccc2c1 | cell-free assay, competition with immobilised ligand | 1 µM | remaining binding | 100% |
| O=C1Nc2ccc(Cl)cc2C1=Cc1cc(Cl)c(O)c(Cl)c1 | cell-free assay | 0.5 µM | remaining signal | 82.3% |
| O=c1nc(-c2ccccn2)sc2ccccc12 | binding, competition with immobilised ligand | 1 µM | remaining binding | 91% |
| Nc1ncnc2occ(-c3ccc(NC(=O)Nc4cc(C(F)(F)F)ccc4F)cc3)c12 | cell-free assay, inhibitor | 20 µM | remaining signal | 7.9% |
| Cc1cc(NC(=O)c2cccc(S(F)(F)(F)(F)F)c2)cc(-n2ccn3nc(-c4cccnc4)cc23)c1 | cell-free assay, competition with immobilised ligand | 1 µM | remaining binding | 100% |
| Cc1sc(C(=O)NC2COC2)cc1-n1cc(NC(=O)Nc2c(F)cccc2Cl)cn1 | enzyme activity, inhibitor | 10 µM | remaining activity | 101% |
| Cc1nc(Cc2cccc(C(F)(F)F)c2)sc1-c1ccc(C(N)=O)nc1 | cell-free assay, competition with immobilised ligand | 1 µM | remaining binding | 88% |
| Cc1ccc(NC(=O)c2ccc(C)c(C(F)(F)F)c2)cc1C#Cc1nn(C2CCC(O)CC2)c2ncnc(N)c12 (centres unmarked) | cell-free assay | 10 µM | remaining signal | 110% |
| O=S(=O)(NC1CCC(c2cc(F)ccc2F)(S(=O)(=O)c2ccc(Cl)cc2)CC1)C(F)(F)F (centres unmarked) | cell-free assay, competition with immobilised ligand | 1 µM | remaining binding | 97% |
| COc1cc2ncnc(Nc3ccc(Oc4ccccc4)cc3C)c2cc1OC | enzyme activity, inhibitor | 1 µM | inhibition | -4% |
